Measured values pooled from the literature.
Compare with care: the assays were run in different laboratories.

Structure (SMILES)	test	test system	setting	measurement	value
N=C(N)NCCC[C@@H](NC(=O)[C@@H](N)Cc1ccccc1)C(=O)N[C@@H](Cc1ccccc1)C(=O)N[C@@H](CCCCN)C(N)=O		human, plasma	subcutaneous, 25 mg, multiple doses, once daily, patients	half-life	240 min
COc1cc(C(=O)NC2CCN(C)CC2)c(F)cc1Nc1ncc(C(F)(F)F)c(Oc2cccc3c2C(=O)N(C)C3)n1		human, plasma	oral, 25 mg, multiple doses, once daily, patients	half-life	1670 min
CN[C@H](CC(C)C)C(=O)N[C@H]1C(=O)N[C@@H](CC(N)=O)C(=O)N[C@H]2C(=O)NC3C(=O)N[C@H](C(=O)N[C@H](C(=O)NCCC[N+](C)(C)C)c4cc(O)cc(O)c4-c4cc3ccc4O)[C@H](O)c3ccc(c(Cl)c3)Oc3cc2cc(c3OC2OC(CO)C(O)[C@H](O)[C@@H]2O[C@H]2CC(C)(NCc3ccc(-c4ccc(Cl)cc4)cc3)[C@H](O)[C@H](C)O2)Oc2ccc(cc2Cl)[C@H]1O (some centres unmarked)		mouse, plasma	intravenous, 10 mg/kg	Vd	1.25 L/kg
Cc1nc([C@@](C)(CC2CC2)NC(=O)c2cc(OCC(F)(F)F)c(C3CC3)cn2)no1		C57BL/6 mouse, plasma	intravenous	Vd	4 L/kg
C=CCNc1c(O)cc2c(O)c1C[C@@H](C)C[C@H](OC)[C@H](O)[C@@H](C)/C=C(\C)[C@H](OC(N)=O)[C@@H](OC)/C=C\C=C(/C)C(=O)N2		human, plasma	intravenous, 400 mg/m², patients, infusion	half-life	136 min
CCN(CC)CCCC[C@H](NC(=O)[C@H](CC(C)C)NC(=O)[C@H](C)NC(=O)[C@H](Cc1ccccc1)NC(=O)c1ccc(C(C)(C)C)cc1)C(=O)N[C@@H](CO)C(=O)OC		male Swiss mouse, blood	intravenous, 3 mg/kg	Vd	0.19 L/kg
Nc1ncnc2c1ncn2[C@@H]1O[C@@H]2COP(=O)([S-])O[C@@H]3[C@H](O)[C@@H](COP([O-])(=S)O[C@H]2[C@H]1O)O[C@H]3n1cnc2c(N)ncnc21.[Na+].[Na+] (some centres unmarked)	chemical stability, HPLC	bovine, serum		half-life	4020 min
CC(=C/C=C/C(C)=C/C(=O)O)/C=C1\CCCc2ccccc21		human, plasma	oral, 10 mg, single dose, fasted, healthy volunteers	half-life	346 min
Cc1nonc1Cn1nnc2c(N3CC[C@H](O)C3)nc(C(C)(C)C)nc21		C57BL/6 mouse, plasma	intravenous	Vd	4.1 L/kg
COc1ccc(NC(=O)N2CCCCN3[C@H](CN(C)C)[C@H](c4ccc(C#Cc5ccccc5)cc4)[C@@H]3C2)cc1		mouse, plasma	intravenous	Vd	29 L/kg
CCCCCCCC(=O)NC[C@H](NC(=O)[C@H](CO)NC(=O)CN)C(=O)N[C@@H](Cc1ccccc1)C(=O)N[C@@H](CC(C)C)C(=O)N[C@@H](CO)C(=O)N1CCC[C@H]1C(=O)N[C@@H](CCC(=O)O)C(=O)O	chemical stability	PBS	1 mM, 24 h, pH 7.4	compound remaining	100%
